Data: ChEMBL document CHEMBL4261639, “Cell-Active Small Molecule Inhibitors of the DNA-Damage Repair Enzyme Poly(ADP-ribose) Glycohydrolase (PARG): Discovery and Optimization of Orally Bioavailable Quinazolinedione Sulfonamides” (J Med Chem, 2018)

Assays:
[1] = molecular target: T1, Poly(ADP-ribose) glycohydrolase (Homo sapiens, UniProt Q86W56); experiment: Inhibition of human full length PARG using Bt-NAD ribosylated PARP1 substrate after 10 mins by TR-FRET assay
[2] = molecular target: T1, Poly(ADP-ribose) glycohydrolase; experiment: Inhibition of PARG in human HeLa cells assessed as induction of MMS-induced PAR chains preincubated for 1 hr followed by MMS addition and measured after 1 hr by Alexofluor 488-conjugated secondary antibody and Hoechst 33342 staining based assay; type: cell-based
Outline: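 Acute (1 h) cell-based proof-of-mechanism assay measuring persistence of PAR chains, i.e. blockade of PARG-mediated PAR degradation, across a dose range. EC50 values are means of at least 4 independent measurements, with standard deviations.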

[3] = Clearance in human liver microsomes

T1 sequence (Q86W56 whole entry): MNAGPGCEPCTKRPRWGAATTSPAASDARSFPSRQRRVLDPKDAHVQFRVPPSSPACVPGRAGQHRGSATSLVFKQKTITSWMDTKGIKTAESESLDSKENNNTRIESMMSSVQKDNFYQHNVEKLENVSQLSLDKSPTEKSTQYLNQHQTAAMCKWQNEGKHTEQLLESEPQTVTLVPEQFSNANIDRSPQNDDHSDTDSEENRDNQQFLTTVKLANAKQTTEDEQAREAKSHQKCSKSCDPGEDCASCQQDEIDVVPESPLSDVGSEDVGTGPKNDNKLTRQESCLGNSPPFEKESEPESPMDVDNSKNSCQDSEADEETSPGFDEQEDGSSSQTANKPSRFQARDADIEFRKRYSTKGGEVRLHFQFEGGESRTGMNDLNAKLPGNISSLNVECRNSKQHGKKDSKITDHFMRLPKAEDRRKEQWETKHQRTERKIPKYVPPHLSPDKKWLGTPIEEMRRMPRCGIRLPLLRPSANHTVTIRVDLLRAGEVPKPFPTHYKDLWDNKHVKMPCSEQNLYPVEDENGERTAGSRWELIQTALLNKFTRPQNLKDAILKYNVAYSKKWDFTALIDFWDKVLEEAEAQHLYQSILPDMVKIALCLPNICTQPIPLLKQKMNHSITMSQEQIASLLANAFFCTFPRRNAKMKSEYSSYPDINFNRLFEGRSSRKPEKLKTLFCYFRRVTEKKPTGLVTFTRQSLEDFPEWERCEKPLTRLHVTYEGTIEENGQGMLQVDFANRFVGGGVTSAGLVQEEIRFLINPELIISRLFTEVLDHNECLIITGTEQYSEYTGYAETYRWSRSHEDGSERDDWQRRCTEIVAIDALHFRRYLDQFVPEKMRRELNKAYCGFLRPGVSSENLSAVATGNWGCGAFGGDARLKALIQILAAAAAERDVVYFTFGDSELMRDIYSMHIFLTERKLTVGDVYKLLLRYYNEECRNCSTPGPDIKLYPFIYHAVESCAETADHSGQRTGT

## O=c1[nH]c2ccc(S(=O)(=O)NC3CC3)cc2c2ccccc12
[1]
  EC50: 50 µM

## CCNS(=O)(=O)c1ccc2c(c1)c(=O)n(CC)c(=O)n2CC
[1]
  EC50: 140 µM

## Cn1c(=O)n(Cc2nccs2)c(=O)c2cc(S(=O)(=O)NC3(C)CC3)ccc21
[1]
  EC50: 13 µM

## N#CC1(NS(=O)(=O)c2ccc3c(c2)C(=O)c2ccccc2C3=O)CC1
[1]
  EC50: 3.3 µM
[2]
  EC50: 19 µM

## Cn1nnnc1Cn1c(=O)c2cc(S(=O)(=O)NC3(C)CC3)ccc2n(C)c1=O
[1]
  EC50: 3 µM

## CCn1c(=O)c2cc(S(=O)(=O)NC3(C#N)CC3)ccc2n(CC)c1=O
[1]
  EC50: 1.8 µM
[2]
  EC50: 5.6 µM

## Cn1cncc1Cn1c(=O)c2cc(S(=O)(=O)NC3(C)CC3)ccc2n(C)c1=O
[1]
  EC50: 3.3 µM

## Cn1c(=O)c2cc(S(=O)(=O)NC3(C)CC3)ccc2n(CC#N)c1=O
[1]
  EC50: 2.8 µM
[2]
  EC50: 8.9 µM

## Cn1c(=O)c2cc(S(=O)(=O)NC3(C)CC3)ccc2n(Cc2ccc(F)cc2)c1=O
[1]
  EC50: 0.53 µM

## Cn1c(=O)n(CC2CCCCC2)c(=O)c2cc(S(=O)(=O)NC3(C)CC3)ccc21
[1]
  EC50: > 150 µM

## Cn1c(=O)n(Cc2cnc[nH]2)c(=O)c2cc(S(=O)(=O)NC3(C)CC3)ccc21
[1]
  EC50: 4 µM

## Cn1c(=O)c2cc(S(=O)(=O)NC3(C)CC3)ccc2n(Cc2cccnc2)c1=O
[1]
  EC50: 1.3 µM

## Cn1c(=O)n(Cc2ccccn2)c(=O)c2cc(S(=O)(=O)NC3(C)CC3)ccc21
[1]
  EC50: 16 µM

## Cn1cc(Cn2c(=O)c3cc(S(=O)(=O)NC4(C)CC4)ccc3n(CC3CC3)c2=O)cn1
[1]
  EC50: 0.029 µM
[2]
  EC50: 0.056 µM
[3]
  microsomal CLint: 81 µL/min/mg

## CCn1cc(Cn2c(=O)c3cc(S(=O)(=O)NC4(C)CC4)ccc3n(C)c2=O)cn1
[1]
  EC50: 0.45 µM

## O=C1c2ccccc2C(=O)c2cc(S(=O)(=O)NCC3CC3)ccc21
[1]
  EC50: 24 µM

## Cc1nnc(Cn2c(=O)c3cc(S(=O)(=O)NC4(C)CC4)ccc3n(C)c2=O)o1
[1]
  EC50: 1.8 µM

## NC(=O)CCNS(=O)(=O)c1ccc2c(c1)C(=O)c1ccccc1C2=O
[1]
  EC50: > 150 µM

## Cc1nnc(Cn2c(=O)c3cc(S(=O)(=O)NC4(C)CC4)ccc3n(C)c2=O)s1
[1]
  EC50: 0.47 µM

## Cn1c(=O)n(Cc2csnn2)c(=O)c2cc(S(=O)(=O)NC3(C)CC3)ccc21
[1]
  EC50: 2.7 µM

## Cn1c(=O)c2cc(S(=O)(=O)NC(C)(C)C)ccc2n(C)c1=O
[1]
  EC50: 110 µM

## C#CCn1c(=O)c2cc(S(=O)(=O)NC3(C)CC3)ccc2n(C)c1=O
[1]
  EC50: 3 µM

## Cc1cc(Cn2c(=O)c3cc(S(=O)(=O)NC4(C)CC4)ccc3n(C)c2=O)on1
[1]
  EC50: 0.47 µM

## CNS(=O)(=O)c1ccc2c(c1)C(=O)c1ccccc1C2=O
[1]
  EC50: > 30 µM

## Cn1c(=O)n(Cc2ccns2)c(=O)c2cc(S(=O)(=O)NC3(C)CC3)ccc21
[1]
  EC50: 2.3 µM

## Cc1cc(Cn2c(=O)c3cc(S(=O)(=O)NC4(C)CC4)ccc3n(C)c2=O)[nH]n1
[1]
  EC50: 3.2 µM

## CN(C)CCn1c(=O)n(C)c(=O)c2cc(S(=O)(=O)NC3(C)CC3)ccc21
[1]
  EC50: 2 µM
[2]
  EC50: 6.4 µM

## Cn1c(=O)n(Cc2cncs2)c(=O)c2cc(S(=O)(=O)NC3(C)CC3)ccc21
[1]
  EC50: 1.2 µM

## Cn1c(=O)c2cc(S(=O)(=O)NC3(C)CC3)ccc2n(Cc2ccccc2F)c1=O
[1]
  EC50: 1.4 µM

## Cn1nccc1Cn1c(=O)n(C)c(=O)c2cc(S(=O)(=O)NC3(C)CC3)ccc21
[1]
  EC50: 1.2 µM

## Cn1cnnc1Cn1c(=O)c2cc(S(=O)(=O)NC3(C)CC3)ccc2n(C)c1=O
[1]
  EC50: 3.1 µM

## Cn1c(=O)n(Cc2ccsc2)c(=O)c2cc(S(=O)(=O)NC3(C)CC3)ccc21
[1]
  EC50: 20 µM

## COc1ccc(Cn2c(=O)n(C)c(=O)c3cc(S(=O)(=O)NC4(C)CC4)ccc32)cc1
[1]
  EC50: 0.45 µM

## CCn1c(=O)n(Cc2cnn(C)c2)c(=O)c2cc(S(=O)(=O)NC3(C)CC3)ccc21
[3]
  microsomal CLint: 35 µL/min/mg

## CCn1c(=O)c2cc(S(=O)(=O)NC3(C)CC3)ccc2n(CC)c1=O
[1]
  EC50: 1.5 µM
[2]
  EC50: 1.1 µM

## Cc1nc(C)c(Cn2c(=O)n(Cc3cnn(C)c3)c(=O)c3cc(S(=O)(=O)NC4(C)CC4)ccc32)s1
[1]
  EC50: 0.006 µM
[2]
  EC50: 0.02 µM
[3]
  microsomal CLint: 97 µL/min/mg

## Cn1c(=O)n(CC(=O)c2ccccc2)c(=O)c2cc(S(=O)(=O)NC3(C)CC3)ccc21
[1]
  EC50: 1.6 µM

## Cn1c(=O)c2cc(S(=O)(=O)NC3(C)CC3)ccc2n(CC2CCCCC2)c1=O
[1]
  EC50: 0.56 µM
[2]
  EC50: 2.7 µM

## Cn1c(=O)n(CC2COC2)c(=O)c2cc(S(=O)(=O)NC3(C)CC3)ccc21
[1]
  EC50: 7 µM

## Cn1c(=O)n(Cc2cnn(CC#N)c2)c(=O)c2cc(S(=O)(=O)NC3(C)CC3)ccc21
[1]
  EC50: 0.37 µM

## Cc1nc(C)c(Cn2c(=O)c3cc(S(=O)(=O)NC4(C)CC4)ccc3n(C)c2=O)s1
[1]
  EC50: 0.91 µM

## COCCNS(=O)(=O)c1ccc2c(c1)C(=O)c1ccccc1C2=O
[1]
  EC50: > 150 µM

## CC1(NS(=O)(=O)c2ccc3c(c2)C(=O)c2ccccc2C3=O)CC1
[1]
  EC50: 6 µM
[2]
  EC50: 6.6 µM

## CCn1c(=O)n(C)c(=O)c2cc(S(=O)(=O)NC3(C)CC3)ccc21
[1]
  EC50: 1.3 µM
[2]
  EC50: 3.6 µM

## Cn1c(=O)n(Cc2cocn2)c(=O)c2cc(S(=O)(=O)NC3(C)CC3)ccc21
[1]
  EC50: 21 µM

## Cc1nc(C)c(Cn2c(=O)n(C)c(=O)c3cc(S(=O)(=O)NC4(C)CC4)ccc32)s1
[1]
  EC50: 0.18 µM

## COc1ccccc1Cn1c(=O)n(C)c(=O)c2cc(S(=O)(=O)NC3(C)CC3)ccc21
[1]
  EC50: 3.2 µM

## Cn1c(=O)n(CC2CC2)c(=O)c2cc(S(=O)(=O)NC3(C)CC3)ccc21
[1]
  EC50: 4.6 µM

## C#CCn1c(=O)n(C)c(=O)c2cc(S(=O)(=O)NC3(C)CC3)ccc21
[1]
  EC50: 0.71 µM
[2]
  EC50: 0.25 µM

## Cc1cc(Cn2c(=O)c3cc(S(=O)(=O)NC4(C)CC4)ccc3n(C)c2=O)no1
[1]
  EC50: 5.2 µM

## Cn1c(=O)c2cc(S(=O)(=O)NC3(C)CC3)ccc2n(Cc2ccncc2)c1=O
[1]
  EC50: 2.4 µM

## Cn1c(=O)n(Cc2ccccc2)c(=O)c2cc(S(=O)(=O)NC3(C)CC3)ccc21
[1]
  EC50: 26 µM

## Cn1c(=O)n(Cc2cccnc2)c(=O)c2cc(S(=O)(=O)NC3(C)CC3)ccc21
[1]
  EC50: 2.5 µM

## Cn1c(=O)n(Cc2cn[nH]c2)c(=O)c2cc(S(=O)(=O)NC3(C)CC3)ccc21
[1]
  EC50: 0.38 µM

## O=C1c2ccccc2C(=O)c2cc(S(=O)(=O)NC3CC3)ccc21
[1]
  EC50: 13 µM
[2]
  EC50: 22 µM

## N#CCCNS(=O)(=O)c1ccc2c(c1)C(=O)c1ccccc1C2=O
[1]
  EC50: 88 µM

## Cc1noc(C)c1Cn1c(=O)c2cc(S(=O)(=O)NC3(C)CC3)ccc2n(C)c1=O
[1]
  EC50: 0.62 µM

## CCNS(=O)(=O)c1ccc2c(c1)C(=O)c1ccccc1C2=O
[1]
  EC50: 110 µM

## NC(=O)CNS(=O)(=O)c1ccc2c(c1)C(=O)c1ccccc1C2=O
[1]
  EC50: > 150 µM

## Cn1c(=O)n(CC#N)c(=O)c2cc(S(=O)(=O)NC3(C)CC3)ccc21
[1]
  EC50: 1.1 µM

## O=C1c2ccccc2C(=O)c2cc(S(=O)(=O)NCCO)ccc21
[1]
  EC50: > 150 µM

## Cc1nc(-c2ccccc2)c(Cn2c(=O)c3cc(S(=O)(=O)NC4(C)CC4)ccc3n(C)c2=O)s1
[1]
  EC50: 12 µM

## Cn1c(=O)c2cc(S(=O)(=O)NC3CC3)ccc2n(C)c1=O
[1]
  EC50: 11 µM

## Cn1nccc1Cn1c(=O)c2cc(S(=O)(=O)NC3(C)CC3)ccc2n(C)c1=O
[1]
  EC50: 4.1 µM

## Cn1c(=O)c2cc(S(=O)(=O)NC3(C)CC3)ccc2n(Cc2cccc(F)c2)c1=O
[1]
  EC50: 1.6 µM

## Cn1c(=O)n(-c2ccccc2)c(=O)c2cc(S(=O)(=O)NC3(C)CC3)ccc21
[1]
  EC50: 23 µM

## COCCn1c(=O)n(C)c(=O)c2cc(S(=O)(=O)NC3(C)CC3)ccc21
[1]
  EC50: 1.1 µM
[2]
  EC50: 6.1 µM

## C#CCn1c(=O)n(Cc2cnn(C)c2)c(=O)c2cc(S(=O)(=O)NC3(C)CC3)ccc21
[1]
  EC50: 0.052 µM
[2]
  EC50: 0.13 µM
[3]
  microsomal CLint: 42 µL/min/mg

## Cn1c(=O)n(Cc2ccoc2)c(=O)c2cc(S(=O)(=O)NC3(C)CC3)ccc21
[1]
  EC50: 6 µM

## Cc1noc(Cn2c(=O)c3cc(S(=O)(=O)NC4(C)CC4)ccc3n(C)c2=O)n1
[1]
  EC50: 5 µM

## Cc1nc(Cn2c(=O)c3cc(S(=O)(=O)NC4(C)CC4)ccc3n(C)c2=O)cs1
[1]
  EC50: 10 µM

## Cn1c(=O)c2cc(S(=O)(=O)NC3(C)CC3)ccc2n(Cc2ccccn2)c1=O
[1]
  EC50: 5.8 µM

## Cc1nnsc1Cn1c(=O)c2cc(S(=O)(=O)NC3(C)CC3)ccc2n(C)c1=O
[1]
  EC50: 0.88 µM

## CCNS(=O)(=O)c1ccc2c(c1)c(=O)n(C)c(=O)n2C
[1]
  EC50: > 150 µM

## Cn1c(=O)n(Cc2cnc(N)s2)c(=O)c2cc(S(=O)(=O)NC3(C)CC3)ccc21
[1]
  EC50: 0.48 µM

## Cc1ncc(Cn2c(=O)c3cc(S(=O)(=O)NC4(C)CC4)ccc3n(C)c2=O)s1
[1]
  EC50: 0.48 µM

## O=C1c2ccccc2C(=O)c2cc(S(=O)(=O)NC3CCC3)ccc21
[1]
  EC50: > 50 µM

## Cn1c(=O)c2cc(S(=O)(=O)NC3(C)CC3)ccc2n(Cc2ccccc2)c1=O
[1]
  EC50: 1.3 µM
[2]
  EC50: 2.3 µM

## Cc1cc(Cn2c(=O)n(C)c(=O)c3cc(S(=O)(=O)NC4(C)CC4)ccc32)n(C)n1
[1]
  EC50: 0.38 µM

## Cn1c(=O)[nH]c2ccc(S(=O)(=O)NC3(C)CC3)cc2c1=O
[1]
  EC50: 4 µM
[2]
  EC50: 8.1 µM

## Cc1nonc1Cn1c(=O)c2cc(S(=O)(=O)NC3(C)CC3)ccc2n(C)c1=O
[1]
  EC50: 2.1 µM

## Cn1c(=O)c2cc(S(=O)(=O)NC3(C#N)CC3)ccc2n(C)c1=O
[1]
  EC50: 5 µM
[2]
  EC50: 14 µM

## COc1cccc(Cn2c(=O)n(C)c(=O)c3cc(S(=O)(=O)NC4(C)CC4)ccc32)c1
[1]
  EC50: 0.86 µM

## Cn1c(=O)n(CC(=O)c2ccncc2)c(=O)c2cc(S(=O)(=O)NC3(C)CC3)ccc21
[1]
  EC50: 1.7 µM

## CCn1c(=O)c2cc(S(=O)(=O)NC3(C)CC3)ccc2n(C)c1=O
[1]
  EC50: 4 µM

## Cn1ccc(Cn2c(=O)c3cc(S(=O)(=O)NC4(C)CC4)ccc3n(C)c2=O)n1
[1]
  EC50: 12 µM

## Cn1c(=O)n(Cc2ccno2)c(=O)c2cc(S(=O)(=O)NC3(C)CC3)ccc21
[1]
  EC50: 1.2 µM

## COCC(C)(C)NS(=O)(=O)c1ccc2c(c1)C(=O)c1ccccc1C2=O
[1]
  EC50: > 150 µM

## Cn1c(=O)n(Cc2ccncc2)c(=O)c2cc(S(=O)(=O)NC3(C)CC3)ccc21
[1]
  EC50: 8 µM

## Cc1oncc1Cn1c(=O)c2cc(S(=O)(=O)NC3(C)CC3)ccc2n(C)c1=O
[1]
  EC50: 0.77 µM

## CCC(C)(C)NS(=O)(=O)c1ccc2c(c1)C(=O)c1ccccc1C2=O
[1]
  EC50: 49 µM
